Test results from publication PMC9064899 (The FEBS journal, 2021).
Where a chain is given by its changes, count along the chain named. Each block holds one molecule with its values, some of them ahead of it.

How the values were obtained:
[1] = test system: UBIAD1-deficient FIXgla-PC/HEK293 reporter cells; assay: VKD carboxylation of FIXgla-PC supported by K vitamins in UBIAD1-knockout cells; assay type: cell-based, human; conditions: for support of VKD carboxylation of reporter protein: UBIAD1-deficient (knockout) FIXgla-PC/HEK293 cells
Procedure, shortened: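 Ubiad1-knockout FIXgla-PC/HEK293 reporter cells were cultured for 24 h with increasing concentrations of vitamin K1, MK-4, vitamin K3, or menaquinones with 1–4 or 7 isoprene units. K vitamin stocks were made in polyethoxylated castor oil. Carboxylated FIXgla-PC was determined by ELISA, and half-maximal stimulation concentration (EC50) came from curve fitting. Mean ± SD.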

mutant zebrafish = conditions: L65Q mutant zebrafish; cited from earlier work
UBIAD1 G186R = molecular target: T1, UBIAD1 G186R (Homo sapiens, UniProt Q9Y5Z9, G186R); assay: GGPP recognition by UBIAD1 variant; assay type: cell-based; conditions: 1 μM vitamin K3, statin-blocked mevalonate pathway
T1 sequence (Q9Y5Z9 1-338 G186R): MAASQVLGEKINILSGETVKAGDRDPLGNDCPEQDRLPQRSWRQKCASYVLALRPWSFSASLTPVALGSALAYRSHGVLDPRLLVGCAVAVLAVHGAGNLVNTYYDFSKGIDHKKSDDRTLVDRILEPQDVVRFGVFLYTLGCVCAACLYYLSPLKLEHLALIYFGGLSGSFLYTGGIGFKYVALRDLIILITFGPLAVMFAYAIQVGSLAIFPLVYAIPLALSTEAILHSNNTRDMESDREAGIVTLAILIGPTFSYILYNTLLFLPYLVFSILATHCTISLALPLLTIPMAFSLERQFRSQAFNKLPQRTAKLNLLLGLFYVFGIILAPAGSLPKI
Procedure, shortened: (§1)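 Ubiad1-knockout FIXgla-PC/HEK293 cells were transiently transfected with wild-type or mutant UBIAD1. At 24 h they were pre-treated with 10 μM atorvastatin for 3 h. They were then given 1 μM vitamin K3, 10 μM atorvastatin and increasing GGPP for 24 h. Carboxylated FIXgla-PC was read by ELISA, and GGPP EC50 came from a curve fit. Mean ± SD.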

UBIAD1 K181A = molecular target: T2, UBIAD1 K181A (Homo sapiens, UniProt Q9Y5Z9, K181A); assay: GGPP recognition by UBIAD1 variant; assay type: cell-based; conditions: 1 μM vitamin K3, statin-blocked mevalonate pathway
T2 sequence (Q9Y5Z9 1-338 K181A): T1 sequence (Q9Y5Z9 1-338 G186R) with K181A, R186G
Procedure, shortened: as §1

UBIAD1 = molecular target: T3, UBIAD1 (Homo sapiens, UniProt Q9Y5Z9); assay: UBIAD1 activity with exogenous isoprenyl pyrophosphates in statin-blocked cells; assay type: cell-based; conditions: 1 μM vitamin K3, 10 μM atorvastatin or simvastatin, 20 μM GPP, FPP or GGPP
T3 sequence (Q9Y5Z9 1-338): T1 sequence (Q9Y5Z9 1-338 G186R) with R186G
Procedure, shortened: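 FIXgla-PC/HEK293 reporter cells were pre-incubated for 12 h with 10 μM atorvastatin or simvastatin to block endogenous isoprenyl pyrophosphate. Medium then contained 1 μM vitamin K3, statin (10 μM) and 20 μM GPP, FPP or GGPP as side-chain substrate. Carboxylated FIXgla-PC was quantified by ELISA and normalized to GGPP (100%). Mean ± SD, n=3 independent experiments.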

[2] = test system: FIXgla-PC/HEK293 reporter cells; assay: Inhibition of vitamin K3-supported VKD carboxylation; assay type: cell-based, human; conditions: 1 μM vitamin K3 as substrate, 24 hours
Procedure, shortened: (§2)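 HEK293 cells stably expressing FIXgla-PC (protein C whose Gla domain is replaced by that of factor IX), grown in DMEM/F12 with 10% FBS. Vitamin K stocks are made in polyethoxylated castor oil. Cells are cultured with vitamin K for 24 h. The medium is collected and used directly in an ELISA for carboxylated FIXgla-PC, with an anti-carboxylated FIX Gla-domain mAb, HRP anti-protein C and ABTS substrate.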

[3] = test system: FIXgla-PC/HEK293 reporter cells; assay: Inhibition of vitamin K1-supported VKD carboxylation; assay type: cell-based, human; conditions: 5 μM vitamin K1 as substrate, 24 hours
Procedure, shortened: as §2

kidneys = kidneys of atorvastatin-treated mice; cited from earlier work
[4] = test system: FIXgla-PC/HEK293 reporter cells; assay: VKD carboxylation of reporter protein FIXgla-PC supported by K vitamins; assay type: cell-based, human; conditions: intact FIXgla-PC/HEK293 cells, 0.015 nM to 1000 nM, 24 hours
Procedure, shortened: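 Intact FIXgla-PC/HEK293 cells (stable reporter: protein C with factor IX Gla domain) were grown in DMEM/F12 with 10% FBS. They were incubated for 24 h with vitamin K1, MK-4, vitamin K3 or MK-1/2/3/4/7 at 0.015 nM to 1000 nM, from stocks in polyethoxylated castor oil. Carboxylated reporter was measured by ELISA (anti-carboxylated FIXgla capture, HRP anti-protein C, ABTS).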

Structure (SMILES): CC(C)=CCC1=C(C)C(=O)c2ccccc2C1=O [MK-1]
- support of VKD carboxylation of reporter protein [1]: unable to support VKD carboxylation

Structure (SMILES): CC1=C(C/C=C(\C)CCC[C@H](C)CCC[C@H](C)CCCC(C)C)C(=O)c2ccccc2C1=O [vitamin K1, phylloquinone]
- support of VKD carboxylation of reporter protein [1]: efficiently support VKD carboxylation
- rescue of the vascular phenotype (mutant zebrafish): 6%

- increase of EC50 value of GGPP vs wild-type (UBIAD1 G186R): 5 fold
- increase of EC50 value of GGPP vs wild-type (UBIAD1 K181A): 5 fold
- support of VKD carboxylation as side chain source (UBIAD1): support VKD carboxylation
Structure (SMILES): CC(C)=CCC/C(C)=C/CC/C(C)=C/CC/C(C)=C/COP(=O)(O)OP(=O)(O)O [GGPP, geranylgeranyl pyrophosphate]

- support of VKD carboxylation as side chain source (UBIAD1): support VKD carboxylation
Structure (SMILES): CC(C)=CCC/C(C)=C/COP(=O)(O)OP(=O)(O)O [GPP, geranyl pyrophosphate]

Structure (SMILES): CC(C)c1c(C(=O)Nc2ccccc2)c(-c2ccccc2)c(-c2ccc(F)cc2)n1CC[C@@H](O)C[C@@H](O)CC(=O)O [atorvastatin]
- inhibition of VKD carboxylation [2]: dose-response inhibition of VKD carboxylation
- effect on vitamin K1-supported carboxylation [3]: do not affect vitamin K1-supported carboxylation
- reduction of MK-4 production (kidneys): ~ 45%

Structure (SMILES): CC(C)=CCC/C(C)=C/CC/C(C)=C/CC/C(C)=C/CC1=C(C)C(=O)c2ccccc2C1=O [MK-4, menaquinone-4]
- support of VKD carboxylation of reporter protein [4]: efficiently support VKD carboxylation
- support of VKD carboxylation of reporter protein [1]: efficiently support VKD carboxylation
- rescue of the vascular phenotype (mutant zebrafish): 58%

Structure (SMILES): CCC(C)(C)C(=O)O[C@H]1C[C@@H](C)C=C2C=C[C@H](C)[C@H](CC[C@@H]3C[C@@H](O)CC(=O)O3)[C@H]21 [simvastatin]
- inhibition of VKD carboxylation [2]: dose-response inhibition of VKD carboxylation
- effect on vitamin K1-supported carboxylation [3]: do not affect vitamin K1-supported carboxylation

- support of VKD carboxylation as side chain source (UBIAD1): support VKD carboxylation
Structure (SMILES): CC(C)=CCC/C(C)=C/CC/C(C)=C/COP(=O)(O)OP(=O)(O)O [FPP, farnesyl pyrophosphate]

Structure (SMILES): CC(C)=CCC/C(C)=C/CC/C(C)=C/CC/C(C)=C/CC/C(C)=C/CC/C(C)=C/CC/C(C)=C/CC1=C(C)C(=O)c2ccccc2C1=O [MK-7]
- support of VKD carboxylation of reporter protein [4]: efficiently support VKD carboxylation
- carboxylation efficiency relative to MK-4 ([1]; MK-7 higher than MK-4): about 3 fold
- EC50 ([1]; read-out: EC50 (half-maximal stimulation concentration) of K vitamins for VKD carboxylation, UBIAD1-deficient FIXgla-PC/HEK293 cells): 2.3 nM
